# NRP1-CendR mod = NRP-1/CendR interaction modulation | O14786 | FAM-RPARPAR peptide binding to NRP-1, fluorescence polarization | inhibition, % at 25 µM | 360,000 compounds, 0.85% hits;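 active means inhibition or corrected inhibition above about 18%, plus a signal ratio from 0.5 to 1.5, limit read from the data, passing the limit was not always enough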
# Target sequence (O14786 whole entry, looked up): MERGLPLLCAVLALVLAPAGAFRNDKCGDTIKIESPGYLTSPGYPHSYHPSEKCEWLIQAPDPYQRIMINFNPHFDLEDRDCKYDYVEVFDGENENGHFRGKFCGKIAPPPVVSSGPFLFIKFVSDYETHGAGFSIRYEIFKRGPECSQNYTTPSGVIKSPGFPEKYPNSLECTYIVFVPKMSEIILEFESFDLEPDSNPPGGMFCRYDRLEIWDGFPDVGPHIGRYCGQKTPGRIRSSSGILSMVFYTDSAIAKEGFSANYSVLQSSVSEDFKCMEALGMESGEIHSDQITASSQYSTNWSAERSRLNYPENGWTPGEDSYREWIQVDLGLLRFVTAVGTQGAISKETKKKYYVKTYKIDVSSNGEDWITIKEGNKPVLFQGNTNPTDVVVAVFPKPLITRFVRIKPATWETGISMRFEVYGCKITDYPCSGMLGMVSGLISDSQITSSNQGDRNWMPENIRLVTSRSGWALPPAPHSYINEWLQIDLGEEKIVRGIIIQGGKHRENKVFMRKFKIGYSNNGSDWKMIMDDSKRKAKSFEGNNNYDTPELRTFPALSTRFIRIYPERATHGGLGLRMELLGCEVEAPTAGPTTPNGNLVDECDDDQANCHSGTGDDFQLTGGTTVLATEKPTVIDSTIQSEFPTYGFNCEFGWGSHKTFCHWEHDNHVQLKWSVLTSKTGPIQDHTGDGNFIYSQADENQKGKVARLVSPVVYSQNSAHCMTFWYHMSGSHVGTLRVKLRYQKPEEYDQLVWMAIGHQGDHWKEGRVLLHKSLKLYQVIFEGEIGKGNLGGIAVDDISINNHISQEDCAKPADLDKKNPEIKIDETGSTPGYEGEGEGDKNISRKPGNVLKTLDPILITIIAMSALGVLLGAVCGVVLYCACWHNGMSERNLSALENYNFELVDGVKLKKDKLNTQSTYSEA
# CTSL1 counter = counter-screen for PFM18AAP inhibitors: inhibitors of F. hepatica cathepsin L1. recombinant F. hepatica cathepsin L1, Z-Leu-Arg-MCA fluorescence. 300,000 compounds, 0.49% hits. inhibition, % at 5.96 µM;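 active means inhibition above the mean of all tested compounds plus 3 SD, set per screening campaign, cut at about 17% in these data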;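 further: 0% = plate median of test compound wells and 100% = 1 µM Z-Phe-Ala-diazomethylketone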
# MT1-MMP act inh = MT1-MMP (human) activation inhibition. P50281. HT1080 RFP-PRO-GFP cells, GFP/RFP ratio fluorescence, overnight; percent of plate control window, DMSO zero. GFP/RFP ratio change, % at 20 µM. 360,000 compounds, 0.061% hits. AID 651647;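 active means GFP/RFP ratio change of at least 30% with cell ATP level not reduced by more than half and red fluorescence within 50% of control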
#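 Test system: HT1080 RFP-PRO-GFP cells; Benchmarks: DMSO and RFP-L50D-GFP cell wells; Timing: cells overnight before dosing, compound overnight, 37 °C, 5% CO2; Compound: one 20 µM compound dose with 1% DMSO; Read-out: GFP/RFP fluorescence ratio.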
# UCH37 DUB inh = human UCH37 deubiquitinating enzyme inhibition. Q9Y5K5. purified proteasome/UCH37, Ub-AMC cleavage fluorescence. inhibition, % (no concentration beside the values). 330,000 compounds, 0.33% hits;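 active means mean inhibition over replicate wells above about 20%, limit read from the data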;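 further: 0% = compound-free wells with enzyme and 100% = wells lacking proteasome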
#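 Schedule: 30 min plus 25 min, room temperature / Material: human UCH37 within purified proteasomes / Technique: AMC fluorescence intensity at 355/460 nm / Buffer or medium: pH 7.4 Tris-HCl (50 mM) with ovalbumin, ATP-MgCl2, DTT / Controls: wells without proteasome as full block, compound-free enzyme plus substrate as uninhibited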
# DAGLB inhibitor = diacylglycerol lipase beta (human) inhibition; Q8NCG7; HEK293T DAGLB membrane lysate, EnzChek fluorogenic substrate; inhibition, % at 5.17 µM; 340,000 compounds, 0.059% hits; AID 504411; in the data active means inhibition above about 34%;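 further: 0% = enzyme with vehicle and 100% = wells lacking enzyme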
# * marks the source's active call; other numbers are inactive results; · = no result shown. Rows were chosen to be rich in hits. Some 1.5% of all compounds tested hit in one or more screens of this group.
SMILES,NRP1-CendR mod,CTSL1 counter,MT1-MMP act inh,UCH37 DUB inh,DAGLB inhibitor
CC1CC(C)CN(C(=S)Nc2ccc(OC(F)F)cc2)C1 (stereo not drawn),13.7,-1.6,0.7,2.3,-2.7
CC(C)(C)OC(=O)N[C@@H](Cc1ccccc1)c1nnc(S(=O)(=O)Cc2ccccc2)o1,·,24.8*,·,·,·
CC(C)(C)OC(=O)N[C@@H](Cc1ccccc1)c1nnc(SCC(=O)c2ccc(Cl)cc2)o1,0.2,10.2,6.2,1.8,1.4
C=C(C)CNC(=S)NN=C(C)c1ccc(OC)cc1,·,·,·,2.7,·
O=C1NC(=O)/C(=C/c2ccco2)N1,25.4*,·,-2.7,7.3,-2.1
O=C(COc1ccc2ccccc2c1)N/N=C/c1ccccn1,37.1*,5.0,7.0,·,-2.7
c1ccn2c(SCc3ccc4c(c3)OCO4)nnc2c1,24.4*,4.4,3.3,-0.8,2.4
Cc1ccc(C=NNC(=O)Cc2cccn2C)s1,·,·,·,4.4,·
C(=Cc1cnc2ccccc2n1)c1ccc2c(c1)OCO2,16.3,·,-1.2,·,-10.7
O=C(Cc1ccccc1Cl)NC1(O)C(=O)c2ccccc2C1=O,4.7,25.8*,-3.0,·,·
CCCc1n[nH]c2c1C(=NOCC)CC(C)(C)C2,·,·,·,1.2,·
CCCN1CCC(=O)N([C@H](COc2ccccc2)CC(C)C)CC1,28.3*,-0.2,1.9,1.2,-3.3
CCC1S/C(=N/N=Cc2cccs2)NC1=O (stereo not drawn),·,·,·,11.0,·
COc1cc(C=NNC(=O)CCOc2ccccc2C)cc(Br)c1O,·,·,·,-33.9,·
CC(CC(=O)Nc1cc(C)ccn1)=NNC(=O)c1cccc(F)c1,·,·,·,0.7,·
CC(=NNC(=O)c1nnn(-c2nonc2N)c1CN1CCOCC1)c1ccc(CC(C)C)cc1,·,·,·,2.2,·
Cc1ccc(C=NNC(=O)C(c2ccncc2)N2CCOCC2)cc1 (stereo not drawn),·,·,·,0.9,·
C=C1CCN([C@@H](CC(C)C)C(=O)NCc2ccc(Cl)cc2)S(=O)(=O)c2ccccc21,17.8,-3.0,0.8,-0.1,-9.5
CCOC(=O)N1CCC(NC(=O)Cn2ncc3c2-c2cc(C)ccc2OC3)CC1,12.4,-3.6,2.0,1.5,1.0
CC(=O)c1cccc(NC(=O)CC2S/C(=N/N=Cc3ccccc3)NC2=O)c1 (stereo not drawn),·,·,·,4.5,·
COC(=O)c1ccncc1C(=O)Nc1ccc(Oc2ncc(C(F)(F)F)cc2Cl)cc1,5.0,-5.3,7.1,·,-2.1
C/C(=N\NC(=O)c1ccncc1)C12CC3CC(CC(C3)C1)C2,0.4,0.5,-2.5,·,-1.2
NCCC(=O)NCCc1cnc[nH]1,-1.1,-0.5,-1.3,-0.7,3.3
Cc1ccsc1C=NNC(=O)c1n[nH]c2c1CCC2,·,·,·,10.1,·
O=C(NCCc1ccccc1)c1ccc(Br)o1,24.0*,-2.1,-0.9,2.5,-0.9
SMILES,NRP1-CendR mod,CTSL1 counter,MT1-MMP act inh,UCH37 DUB inh,DAGLB inhibitor
COC/C=C/C1=CC2=CC(=O)C(C)(OC(=O)c3cnc4ccccc4n3)C(=O)C2=CN1Cc1ccc(OC)cc1 (stereo not drawn),37.0*,-7.0,1.7,4.7,7.1
COc1ccccc1/C=C/C=Nn1c(-c2ccc(Cl)cc2)n[nH]c1=S,·,·,·,4.7,·
COc1ccc(C=NNc2nc(N3CCCC3)nc(N3CCCC3)n2)cc1,·,·,·,4.7,·
C#CCOCCOCCOCCNc1nc(N2CCN(C(=O)[C@H]([C@@H](C)CC)n3cc(CCCN=C(N)N)nn3)CC2)nc(N2CCN(C(=O)[C@H](Cc3ccc(O)cc3)n3cc(CCO)nn3)CC2)n1,8.2,-1.8,4.4,5.3,2.6
CC(C)(C)OC(=O)N[C@@H](Cc1ccccc1)c1nnc(SCC(=O)O)o1,7.1,29.0*,-9.6,1.5,-1.4
O=C(NN=Cc1cc([N+](=O)[O-])ccc1N1CCCCCC1)c1ccccn1,·,·,·,3.3,·
CC(C)C[C@@H](COc1ccccc1)N1CCN(CCc2ccccc2)CCC1=O,36.4*,-0.1,-1.6,2.6,-6.3
Cc1ccc(OCc2nnc(SCC(=O)CC(=O)Nc3ccccc3)o2)cc1,5.7,24.7*,12.9,4.7,2.8
O=C(CC1S/C(=N/N=C/C=C/c2ccccc2)NC1=O)Nc1ccc(C(=O)O)cc1 (stereo not drawn),-20.3,0.1,·,20.4*,-0.1
Cc1cc2c(cc1C)-c1nnnn1C(N1CCCCC1)C(=O)N2 (stereo not drawn),20.7*,·,0.7,·,·
Cn1c(SCC(=O)c2ccc(F)cc2)ncc(C(=O)Nc2ccccc2)c1=O,27.2*,1.8,0.6,-17.8,1.3
CCCCS(=O)(=O)/C=C\C=C/S(=O)(=O)CCCC,3.9,64.1*,-29.7,0.6,-1.2
O=C(Cc1ccc(Br)cc1)N1CCN(c2ccc(F)cc2)CC1,22.8*,0.3,5.1,4.1,-7.1
CC1Cc2ccccc2N1S(=O)(=O)c1cccc(C(=O)N2CCN(c3ncccn3)CC2)c1 (stereo not drawn),35.0*,-4.0,-6.8,0.8,-6.1
Cc1cc(NC(=O)COC(=O)c2ccc([N+](=O)[O-])cc2Cl)no1,1.5,·,-4.4,1.3,-3.0
CNC(=O)NC(=O)C(C)OC(=O)c1c(C)noc1C (stereo not drawn),43.1*,0.5,-1.1,0.1,4.0
O=C(C1=C[C@H](c2ccc(C(F)(F)F)cc2)C[C@H](OCCCCO)O1)N1CCN(Cc2ccc3c(c2)OCO3)CC1,28.8*,1.3,3.8,0.2,1.1
CCOC(=O)NN=C(C)c1cccc(-n2cnnn2)c1,·,·,·,3.2,·
COc1cccc(N=Nc2c(=O)[nH]n3c(C)cc(C)nc23)c1,0.6,3.2,21.9,8.2,6.4
CCCCNC(=S)N1CCn2cccc2C1c1ccccc1 (stereo not drawn),27.1*,1.3,4.6,5.6,-3.0
C#CCOCCOCCOCCNc1nc(N2CCN(C(=O)C(Cc3ccc(O)cc3)n3cc(C(N)CC(C)C)nn3)CC2)nc(N2CCN(C(=O)C(Cc3cc4ccccc4[nH]3)n3cc(C(N)Cc4ccc(O)cc4)nn3)CC2)n1 (stereo not drawn),·,-2.1,·,3.3,·
C[C@H](NC(=O)c1[nH]cnc1C(=O)Nc1ccccc1)c1ccccc1,26.5*,·,12.3,2.9,-2.8
O=C(O)/C(=C\c1ccccc1)c1ccc2ccccc2c1,20.7*,4.0,-1.3,1.8,·
